Eleven molecules from ChEMBL document CHEMBL1141646, “Microwave-assisted synthesis and antimicrobial activities of flavonoid derivatives” (Bioorg Med Chem Lett, 2008) can be followed below.

Values after ≈ are worked out from the molar mass of the structure shown. Active and inactive are the calls of the source. The rule behind the calls is not given here.

One may read the IC50 as the midpoint of a concentration-inhibition curve.

Holding throughout (type): functional, organism-based
Assay [1] has as its system Fusarium oxysporum. Kind of assay: Antifungal activity against Fusarium oxysporum after 4 days. The following applies: 96 h. In outline:
(§1)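 Compounds were incorporated into agar medium at final concentrations of 200, 100, 50 and 10 µg/mL. A disc of fungal mycelium was placed at the centre of each Petri dish. Plates were incubated at 37 °C until the control plates reached full growth (4 days). Inhibition diameter was then measured and IC50 derived. Values are means of replicates.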

The test system of assay [2] is Aspergillus niger. Kind of assay: Antifungal activity against Aspergillus niger NCTC 275 after 4 days. The following applies: NCTC 275, 96 h. Summed up: as §1
Assay [3] concerns Staphylococcus aureus. Kind of assay: Antibacterial activity against methicillin-resistant Staphylococcus aureus NCTC 10442 by paper disc diffusion method. (A growth-free zone around the sample is the usual read-out of agar diffusion tests.)
Assay [4] relates to Escherichia coli. Kind of assay: Antibacterial activity against Escherichia coli by paper disc diffusion method.
In assay [5] the test system is Staphylococcus aureus. Kind of assay: Antibacterial activity against methicillin-resistant Staphylococcus aureus NCTC 10442 assessed as protein content after 3 hrs by bradford method. The settings on record: NCTC 10442, 3 h. In outline: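 MRSA exposed to compounds dissolved in DMSO, with a DMSO-only negative control and gentamycin at the same concentrations in sterile water as positive control. Incubated 3 h at 37 °C; growth read as protein content by the Bradford method and plotted against compound concentration.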

`COc1ccc2oc(-c3ccc(Cl)cc3)cc(=O)c2c1`: the figures for the IC50 in assay [1] and in assay [2] were 1430 µg/mL (≈ 4980 µM) and 41.9 µg/mL (≈ 146 µM), respectively.

In the case of `O=c1cc(C2CCCCC2)oc2ccc(Br)cc12`, the outcome in assay [3] was Active. Moreover, the result in assay [4] was inactive. For the same molecule, the IC50 in assay [1] amounted to 107 µg/mL (≈ 347 µM); in assay [2], 90.4 µg/mL (≈ 294 µM); in assay [5] it was 12000 µg/mL (≈ 39100 µM).

As to `O=c1cc(-c2cc(C(F)(F)F)cc(C(F)(F)F)c2)oc2ccc(Br)cc12`, the IC50 was determined as 65.2 µg/mL (≈ 149 µM) in assay [1] and 60.3 µg/mL (≈ 138 µM) in assay [2].

In the case of `O=c1cc(-c2ccc(Cl)cc2)oc2ccc(Br)cc12`, the IC50 stood at 282 µg/mL (≈ 840 µM) in assay [1] and 157 µg/mL (≈ 469 µM) in assay [2].

In the case of `O=c1cc(-c2ccc(F)cc2)oc2ccc(Br)cc12`, the IC50 in assay [1] was 682 µg/mL (≈ 2140 µM); in assay [2], 142 µg/mL (≈ 444 µM).

As to `COc1ccc2oc(C3CCCCC3)cc(=O)c2c1`, the result in assay [3] was Active. Also, the outcome in assay [4] was inactive. For the same molecule, the IC50 in assay [1] is 117 µg/mL (≈ 452 µM); in assay [2], 58.9 µg/mL (≈ 228 µM); in assay [5], 69.6 µg/mL (≈ 269 µM).

Regarding `COc1ccc(-c2cc(=O)c3cc(Br)ccc3o2)cc1`, the IC50 in assay [1] is 2250 µg/mL (≈ 6790 µM); in assay [2], 83.4 µg/mL (≈ 252 µM).

For `COc1ccc2c(=O)cc(-c3cc(Cl)cc(Cl)c3)oc2c1`, the IC50 in assay [1] came out at 10600 µg/mL (≈ 33000 µM); in assay [2], 178 µg/mL (≈ 553 µM).

On to `O=c1cc(-c2ccccc2)oc2ccc(Br)cc12` [6-BROMOFLAVONE], for which the results for the IC50 in assay [1] and in assay [2] were 26900 µg/mL (≈ 89400 µM) and 77.1 µg/mL (≈ 256 µM), respectively.

With `COc1ccc2oc(-c3cc(C(F)(F)F)cc(C(F)(F)F)c3)cc(=O)c2c1`, the IC50 is 177 µg/mL (≈ 457 µM) in assay [1] and 93.4 µg/mL (≈ 241 µM) in assay [2].

In the case of `COc1ccc2c(=O)cc(-c3ccc(Br)cc3)oc2c1`, the figures for the IC50 in assay [1] and in assay [2] were 176 µg/mL (≈ 531 µM) and 28.2 µg/mL (≈ 85.2 µM), respectively.
